The values that follow come from ChEMBL document CHEMBL2057123, “Design and synthesis of novel lactate dehydrogenase A inhibitors by fragment-based lead generation” (J Med Chem, 2012).

Calls of active or inactive are those of the source. The calls are words filed in the database; no cut-off is given here.

One test has as its target T1, L-lactate dehydrogenase A chain (Homo sapiens, UniProt P00338). Put plainly: Binding affinity to 6-His-tagged human LDHA (2 to 322 amino acid residue) expressed in Escherichia coli BL21 (DE3) cells by SPR analysis. Particulars: bl21-de3. In general terms: Surface plasmon resonance follows binding to a sensor surface in real time, without labels.
One may read the Kd as the equilibrium constant for the complex coming apart. In the case of `c1cncc(-c2nc3ccccc3[nH]2)c1`, the Kd entry was “Not Active”.
Turning to `Clc1ccccc1-c1nnn[nH]1`, the Kd entry was “Not Active”.
Regarding `NC(=O)C1=CN([C@@H]2O[C@H](COP(=O)(O)O)[C@@H](O)[C@H]2O)C=CC1`, the Kd result was “Not Active”.
For the molecule `O=C(O)c1nsnc1O`, the Kd result was “Not Active”.
The same measure, in the same setting: the result for `NS(=O)(=O)c1ccc(O)c2ccccc12` reads “Not Active”.
In the case of `O=C(O)c1ccc2ccccc2c1O` [CARBOXYNAPHTHOL], the Kd result is “Not Active”.
Still for that read-out and setting: the result for `Nc1ncnc2c1ncn2[C@@H]1O[C@H](COP(=O)(O)O)[C@@H](O)[C@H]1O` [ADENOSINE PHOSPHATE] reads “Not Active”.

The same test, now with this note: read-out: Kd.
Consider `NC(=O)C1=CN([C@@H]2O[C@H](COP(=O)(O)OP(=O)(O)OC[C@H]3O[C@@H](n4cnc5c(N)ncnc54)[C@H](O)[C@@H]3O)[C@@H](O)[C@H]2O)CCC1`, for which the Kd was 12.8 µM.
Still for that read-out and setting: the result for `CCCSc1nc2ccc(NC(=O)CCNC(=O)NCCc3ccc(CC(C(=O)O)C(=O)O)cc3)cc2s1` reads 0.06 µM; that for `CCCSc1nc2ccc(NC(=O)CCNC(N)=O)cc2s1`, 35 µM.
Still for that read-out and setting: the same measure for `COc1ccc(CC(C(=O)O)C(=O)O)cc1`: 1100 µM; for `CCCSc1nc2ccc(NC(=O)CCNC(=O)CCCc3ccc(CC(C(=O)O)C(=O)O)cc3)cc2s1`: 0.008 µM; for `Cc1nc2ccc(NC(=O)CCC(=O)O)cc2s1`: 500 µM.
With `Cc1nc2ccc(NC(=O)CCNC(=O)NCCc3ccc(OC(C(=O)O)C(=O)O)cc3)cc2s1`, the Kd turned out to be 1.2 µM.
The same measure, in the same setting: the result for `O=c1[nH]n(-c2ccccc2)c2ncccc12` reads 1600 µM; that for `CCCSc1nc2ccc(NC(=O)CCNC(=O)NCCc3ccc(OC(C(=O)O)C(=O)O)cc3)cc2s1`, 0.18 µM; that for `Cc1nc2ccc(NC(=O)CCNC(=O)NCCOc3ccc(CCC(=O)O)cc3)cc2s1`, 3.2 µM.
The same measure, in the same setting: the same measure for `CC(=O)Nc1ccc2nc(C)sc2c1`: 790 µM.
On the same count and under the same terms, the result for `CCCSc1nc2ccc(NC(=O)CCNC(=O)NCCOc3ccc(CC(C(=O)O)C(=O)O)cc3)cc2s1` reads 0.046 µM; that for `CCCSc1nc2ccc(NC(=O)CCC(=O)O)cc2s1`, 40 µM; that for `COCCNc1ncnc2ccccc12`, 3000 µM.

A further test has as its target T1, L-lactate dehydrogenase A chain. The experiment in a line: Binding affinity to 6-His-tagged human LDHA (2 to 322 amino acid residue) expressed in Escherichia coli BL21 (DE3) cells by NMR analysis in presence of NAD+.
Settings: not given
In outline: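 Ligand-observed NMR at 298 K, 600 MHz, in 100 mM HEPES pH 7.5, 2 mM TCEP, 0.02% sodium azide, with 1 mM NAD⁺ present. Binding was detected by WaterLOGSY and T₁ρ-filtered 1D spectra (LDHA 40−48 μM monomer). […] Single experiment.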
With `NC(=O)C1=CN([C@@H]2O[C@H](COP(=O)(O)OP(=O)(O)OC[C@H]3O[C@@H](n4cnc5c(N)ncnc54)[C@H](O)[C@@H]3O)[C@@H](O)[C@H]2O)CCC1`, the outcome was Active.

The next test shares this target. Put plainly: Inhibition of full length human recombinant LDHA expressed in Escherichia coli BL21 (DE3) cells after 10 mins by spectrophotometric analysis.
Settings: not given
Usually IC50 stands for the concentration that gives 50% inhibition. Regarding `NC(=O)C1=CN([C@@H]2O[C@H](COP(=O)(O)OP(=O)(O)OC[C@H]3O[C@@H](n4cnc5c(N)ncnc54)[C@H](O)[C@@H]3O)[C@@H](O)[C@H]2O)CCC1`, the IC50 turned out to be 132 µM.
Consider `c1cncc(-c2nc3ccccc3[nH]2)c1`, for which the IC50 was above 500 µM.
The same measure, in the same setting: the result for `Cc1nc2ccc(NC(=O)CCNC(=O)NCCc3ccc(CC(C(=O)O)C(=O)O)cc3)cc2s1` reads 1.9 µM; that for `CCCSc1nc2ccc(NC(=O)CCNC(=O)NCCc3ccc(CC(C(=O)O)C(=O)O)cc3)cc2s1`, 0.29 µM.
Turning to `CCCSc1nc2ccc(NC(=O)CCNC(N)=O)cc2s1`, the IC50 is above 500 µM.
On the same count and under the same terms, the result for `COc1ccc(CC(C(=O)O)C(=O)O)cc1` reads above 500 µM; that for `CCCSc1nc2ccc(NC(=O)CCNC(=O)CCCc3ccc(CC(C(=O)O)C(=O)O)cc3)cc2s1`, 0.27 µM.
For `Cc1nc2ccc(NC(=O)CCC(=O)O)cc2s1`, the IC50 was above 500 µM.
Turning to `Cc1nc2ccc(NC(=O)CCNC(=O)CCCc3ccc(CC(C(=O)O)C(=O)O)cc3)cc2s1`, the IC50 was 0.5 µM.
Still for that read-out and setting: the same measure for `Cc1nc2ccc(NC(=O)CCNC(=O)NCCc3ccc(OC(C(=O)O)C(=O)O)cc3)cc2s1`: 29.5 µM.
As for `O=C(O)c1cc2c(C(F)(F)F)cc(-c3ccccc3)cc2n1O`, the IC50 was above 500 µM.
Same read-out and setting: the same measure for `NC(=O)C1=CN([C@@H]2O[C@H](COP(=O)(O)O)[C@@H](O)[C@H]2O)C=CC1`: above 500 µM; for `O=c1[nH]n(-c2ccccc2)c2ncccc12`: above 500 µM.
On the same count and under the same terms, the result for `CCCSc1nc2ccc(NC(=O)CCNC(=O)NCCc3ccc(OC(C(=O)O)C(=O)O)cc3)cc2s1` reads 7.4 µM; that for `O=C(O)c1nsnc1O`, 450 µM.
On the same count and under the same terms, the result for `Cc1nc2ccc(NC(=O)CCNC(=O)NCCOc3ccc(CCC(=O)O)cc3)cc2s1` reads 86.2 µM; that for `CC(=O)Nc1ccc2nc(C)sc2c1`, above 500 µM.
`CCCSc1nc2ccc(NC(=O)CCNC(=O)NCCOc3ccc(CC(C(=O)O)C(=O)O)cc3)cc2s1`: the IC50 stood at 3.1 µM.
Regarding `NS(=O)(=O)c1ccc(O)c2ccccc12`, the IC50 is above 500 µM.
For `O=C(O)c1ccc2ccccc2c1O` [CARBOXYNAPHTHOL], the IC50 was above 500 µM.
Same read-out and setting: the same measure for `CCCSc1nc2ccc(NC(=O)CCC(=O)O)cc2s1`: above 500 µM; for `COCCNc1ncnc2ccccc12`: above 500 µM; for `Cc1nc2ccc(NC(=O)CCNC(=O)NCCOc3ccc(CC(C(=O)O)C(=O)O)cc3)cc2s1`: 4.2 µM.
As to `Nc1ncnc2c1ncn2[C@@H]1O[C@H](COP(=O)(O)O)[C@@H](O)[C@H]1O` [ADENOSINE PHOSPHATE], the IC50 is above 500 µM.

A further test has the same target. The experiment in a line: Binding affinity to 6-His-tagged human LDHA (2 to 322 amino acid residue) expressed in Escherichia coli BL21 (DE3) cells by NMR analysis in presence of NADH. The note with it: bl21-de3.
Take `CCCSc1nc2ccc(NC(=O)CCNC(N)=O)cc2s1`: the Kd entry was “Active”.
Regarding `Cc1nc2ccc(NC(=O)CCNC(N)=O)cc2s1`, the Kd result was “Active”.

Still in this test, the particulars now being: read-out: Kd.
Turning to `c1cncc(-c2nc3ccccc3[nH]2)c1`, the Kd amounted to 1400 µM.
Still for that read-out and setting: the result for `COc1ccc(CC(C(=O)O)C(=O)O)cc1` reads 240 µM; that for `Cc1nc2ccc(NC(=O)CCC(=O)O)cc2s1`, 540 µM; that for `O=C(O)c1cc2c(C(F)(F)F)cc(-c3ccccc3)cc2n1O`, above 9 µM.
Same read-out and setting: the same measure for `O=C(O)CC(=O)O` [MALONIC ACID]: 5000 µM; for `NC(=O)C1=CN([C@@H]2O[C@H](COP(=O)(O)O)[C@@H](O)[C@H]2O)C=CC1`: 4000 µM.
On the same count and under the same terms, the same measure for `O=c1[nH]n(-c2ccccc2)c2ncccc12`: 300 µM.
As for `NS(=O)(=O)c1ccc(O)c2ccccc12`, the Kd worked out at 400 µM.
Same read-out and setting: the same measure for `O=C(O)c1ccc2ccccc2c1O` [CARBOXYNAPHTHOL]: 640 µM; for `CCCSc1nc2ccc(NC(=O)CCC(=O)O)cc2s1`: 92 µM.
Still for that read-out and setting: the same measure for `COCCNc1ncnc2ccccc12`: 2400 µM; for `Nc1ncnc2c1ncn2[C@@H]1O[C@H](COP(=O)(O)O)[C@@H](O)[C@H]1O` [ADENOSINE PHOSPHATE]: 650 µM.

In another test the target is L-lactate dehydrogenase B chain (Homo sapiens, UniProt P07195). The experiment in a line: Inhibition of human recombinant LDHB (2 to 334 amino acid residue) expressed in Escherichia coli BL21 (DE3) cells after 10 mins by spectrophotometric analysis.
L-lactate dehydrogenase B chain, sequence (P07195 whole entry, the tested form may be a part): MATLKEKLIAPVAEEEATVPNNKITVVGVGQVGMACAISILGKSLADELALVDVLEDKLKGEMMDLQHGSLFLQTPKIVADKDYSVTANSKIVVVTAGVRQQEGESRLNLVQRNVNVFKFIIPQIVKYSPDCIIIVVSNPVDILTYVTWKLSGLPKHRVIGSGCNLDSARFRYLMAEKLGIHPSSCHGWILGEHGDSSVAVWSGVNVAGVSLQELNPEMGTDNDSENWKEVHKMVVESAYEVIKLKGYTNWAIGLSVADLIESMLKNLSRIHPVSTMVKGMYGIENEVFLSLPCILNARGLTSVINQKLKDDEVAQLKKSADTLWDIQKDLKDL
Settings: not given
Consider `NC(=O)C1=CN([C@@H]2O[C@H](COP(=O)(O)OP(=O)(O)OC[C@H]3O[C@@H](n4cnc5c(N)ncnc54)[C@H](O)[C@@H]3O)[C@@H](O)[C@H]2O)CCC1`, for which the IC50 worked out at 9.4 µM.
`O=C(O)c1nsnc1O`: the IC50 was determined as 7.8 µM.
